Reference: ChEMBL document CHEMBL4130626, “α-Arylidene Diacylglycerol-Lactones (DAG-Lactones) as Selective Ras Guanine-Releasing Protein 3 (RasGRP3) Ligands” (J Med Chem, 2018)

Columns and labels:
Format in all cases: cell-based
[1] = molecular target: Protein kinase C delta type (Homo sapiens, UniProt Q05655); test: Activation of PKCdelta (unknown origin) expressed in HEK293 cells harboring GFP-tagged RasGRP1 assessed as phosphorylation at ser299 residues after 30 mins by immunoblot method
Summary of the method: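 PKCδ activation read as phospho-S299 on western blots of lysates (50 µg protein, 10% SDS-PAGE, milk blocking, anti-PKCδS299 overnight). Cells: GFP-RasGRP1/3-transfected HEK293 or LNCaP, or Ramos, treated 30 min at 37 °C with half-log doses (maximum 10 µM), 1000 nM PMA or DMSO. Scanned intensities normalized to 1000 nM PMA; EC50 mean ± SEM, n = 3; values above 10 µM extrapolated.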

[2] = molecular target: T1, RAS guanyl-releasing protein 1 (Homo sapiens, UniProt O95267); test: Activation of GFP-tagged RasGRP1 (unknown origin) expressed in HEK293 cells assessed as ERK1/2 phosphorylation after 30 mins by immunoblot method
T1 sequence (O95267 whole entry): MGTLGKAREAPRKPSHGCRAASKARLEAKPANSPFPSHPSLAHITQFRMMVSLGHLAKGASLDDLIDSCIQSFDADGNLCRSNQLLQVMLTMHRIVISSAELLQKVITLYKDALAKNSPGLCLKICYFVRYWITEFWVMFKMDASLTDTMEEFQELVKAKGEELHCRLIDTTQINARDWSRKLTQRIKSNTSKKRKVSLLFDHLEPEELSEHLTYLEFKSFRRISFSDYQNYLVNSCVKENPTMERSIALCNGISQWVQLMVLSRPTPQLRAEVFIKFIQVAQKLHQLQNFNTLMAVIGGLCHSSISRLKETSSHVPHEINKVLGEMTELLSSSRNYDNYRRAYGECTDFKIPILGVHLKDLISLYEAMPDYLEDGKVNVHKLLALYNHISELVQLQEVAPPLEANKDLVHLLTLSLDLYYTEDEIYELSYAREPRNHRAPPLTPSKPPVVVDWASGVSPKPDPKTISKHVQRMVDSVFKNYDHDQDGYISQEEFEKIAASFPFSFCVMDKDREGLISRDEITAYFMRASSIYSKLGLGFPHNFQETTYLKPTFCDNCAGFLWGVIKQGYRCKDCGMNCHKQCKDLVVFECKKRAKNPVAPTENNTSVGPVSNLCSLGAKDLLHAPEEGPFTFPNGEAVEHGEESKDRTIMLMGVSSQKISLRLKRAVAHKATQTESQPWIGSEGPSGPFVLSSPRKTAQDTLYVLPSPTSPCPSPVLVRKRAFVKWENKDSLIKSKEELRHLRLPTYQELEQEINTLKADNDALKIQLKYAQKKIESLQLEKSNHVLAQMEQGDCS
Summary of the method: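 Cells expressing GFP-RasGRP1/3 (HEK293 or LNCaP, 48 h after plating, transfected; expression checked by fluorescence 24-48 h later) or Ramos with endogenous RasGRP3 treated with half-log increasing concentrations (max 10 µM), 1000 nM PMA or DMSO, 37 °C, 30 min, 5% CO2. RasGTP by Raf1 RBD bead pulldown and anti-Pan-Ras immunoblot; pERK by western blot. Band intensities normalized to 1000 nM PMA; EC50 from n = 3.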

Homo sapiens = species: Homo sapiens; test: Selectivity ratio of EC50 for PKCdelta (unknown origin) expressed in human LNCAP cells harboring GFP-tagged RasGRP1 to EC50 for GFP-tagged RasGRP1 (unknown origin) expressed in human LNCAP cells

Sequence of Protein kinase C delta type (Q05655 whole entry): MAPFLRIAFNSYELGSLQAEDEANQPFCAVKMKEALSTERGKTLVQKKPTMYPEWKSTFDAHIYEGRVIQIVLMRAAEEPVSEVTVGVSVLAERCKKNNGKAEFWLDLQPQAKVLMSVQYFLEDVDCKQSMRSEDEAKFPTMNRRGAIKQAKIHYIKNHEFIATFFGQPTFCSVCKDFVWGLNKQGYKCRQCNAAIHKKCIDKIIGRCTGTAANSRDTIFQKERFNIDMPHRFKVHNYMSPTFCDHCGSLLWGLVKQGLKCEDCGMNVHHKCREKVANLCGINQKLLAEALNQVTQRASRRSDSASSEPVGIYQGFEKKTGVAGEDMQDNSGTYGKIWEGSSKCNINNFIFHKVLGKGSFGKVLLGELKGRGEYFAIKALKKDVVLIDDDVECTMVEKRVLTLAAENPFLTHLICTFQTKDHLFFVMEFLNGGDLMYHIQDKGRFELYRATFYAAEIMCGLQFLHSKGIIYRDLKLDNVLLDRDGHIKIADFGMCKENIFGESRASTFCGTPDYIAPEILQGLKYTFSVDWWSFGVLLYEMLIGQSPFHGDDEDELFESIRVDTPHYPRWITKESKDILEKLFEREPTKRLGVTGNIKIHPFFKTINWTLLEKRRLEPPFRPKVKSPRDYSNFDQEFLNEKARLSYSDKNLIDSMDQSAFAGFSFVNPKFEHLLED

For `Cn1cc(/C=C2\CC(CO)(COC(=O)C(C)(C)C)OC2=O)c2ccccc21` (stereo not drawn), the EC50 [1] was 12.6 µM, the EC50 [2] was 4.88 µM and the Ratio EC50 (Homo sapiens) was 8.3.
